The structures appear in SMILES notation. Active and inactive are the calls of the source. The rule behind the calls is not given here.

Data set [1] concerns MCF7. Kind of data set: Cell cycle arrest in human MCF7 cells assessed as accumulation at G2/M phase at 4 uM after 24 hrs by propidium iodide staining-based flow cytometric analysis (reference value: 15%). In kind it is functional.
Data set [2] deals with MCF7. Briefly: Cytotoxicity against human MCF7 cells assessed as cell viability at 0.5 to 32 uM after 24 hrs by MTT assay. In kind it is functional, cell-based. Summed up: (§1)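 Cells seeded at 10,000/well, incubated overnight, then exposed 24 h to 0.5–32 µM, etoposide as standard. MTT added, 2 h at 37 °C; formazan solubilised in extraction buffer, OD read at 570 nm; percent viability determined. Triplicates, Student t-test.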

Data set [3] relates to MCF7. Kind of data set: Antiangiogenic activity in human MCF7 cells assessed as downregulation of VEGF-A protein expression at 4 uM after 24 hrs by Western blotting analysis. In kind it is functional, cell-based. In general terms: A western blot detects proteins with antibodies after separation by electrophoresis.
For data set [4], the system named is HUVEC. Briefly: Cytotoxicity against HUVEC assessed as cell viability at 1 uM after 6 hrs by MTT assay. The settings on record: human. In kind it is cell-based. An outline of the steps:
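HUVEC at 10,000 cells/well exposed for 6 h across 0.5–32 µM; percent viability plotted, etoposide as standard. Triplicates, Student t-test.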
For orientation: Formazan colour is commonly taken as a measure of viable cells.

Data set [5] concerns MCF7. Briefly: Antiangiogenic activity in human MCF7 cells assessed as downregulation of STAT3 protein expression at 4 uM after 24 hrs by Western blotting analysis. In kind it is functional, cell-based.
The test system of data set [6] is MCF7. Briefly: Induction of apoptosis in human MCF7 cells assessed as upregulation of cytochrome-c protein expression in cytosol at 4 uM after 24 hrs by Western blotting analysis. In kind it is functional, cell-based.
The test system of data set [7] is MCF7. Briefly: Antimitotic activity in human MCF7 cells assessed as upregulation of cyclin B1 protein expression at 4 uM after 24 hrs by Western blotting analysis. In kind it is functional, cell-based.
The test system of data set [8] is HUVEC. Kind of data set: Antiangiogenic activity in HUVEC assessed as inhibition of VEGF-A-induced tube formation at 1 uM after 6 hrs by inverted microscopic analysis. In kind it is functional, cell-based. The settings on record: Homo sapiens. Summed up: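 HUVEC (ECM medium, 5% FBS, 1% ECGS) seeded at 5×10^3 cells/well on EC matrix solidified at 37 °C, grown 12 h in endothelial growth media, then treated at 1 µM final for about 6 h. Tube formation examined by inverted microscopy. Etoposide as reference.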

The test system of data set [9] is MCF7. Briefly: Cell cycle arrest in human MCF7 cells assessed as accumulation at G0 phase at 4 uM after 24 hrs by propidium iodide staining-based flow cytometric analysis (reference value: 3%). Type of data set: functional.
Data set [10] deals with MCF7. Briefly: Cell cycle arrest in human MCF7 cells assessed as accumulation at G1 phase at 4 uM after 24 hrs by propidium iodide staining-based flow cytometric analysis (reference value: 77%). In kind it is functional.
The test system of data set [11] is MCF7. Briefly: Antiangiogenic activity in human MCF7 cells assessed as upregulation of STAT1 protein expression at 4 uM after 24 hrs by Western blotting analysis. In kind it is functional, cell-based.
The subject of data set [12] is MCF7. Kind of data set: Antiangiogenic activity in human MCF7 cells assessed as downregulation of AKT phosphorylation at Ser473 at 4 uM after 24 hrs by Western blotting analysis. In kind it is functional, cell-based.
The test system of data set [13] is MCF7. Briefly: Antimitotic activity in human MCF7 cells assessed as upregulation of p53 protein expression at 4 uM after 24 hrs by Western blotting analysis. In kind it is functional, cell-based.
For data set [14], the system named is MCF7. Briefly: Antiangiogenic activity in human MCF7 cells assessed as downregulation of ERK1/2 protein expression at 4 uM after 24 hrs by Western blotting analysis. Type of data set: functional, cell-based.
The next data set concerns PANC-1. Kind of data set: Cytotoxicity against human PANC1 cells assessed as cell viability at 0.5 to 32 uM after 24 hrs by MTT assay. In kind it is functional, cell-based. Summed up: as §1
In data set [15] the test system is MCF7. Briefly: Induction of apoptosis in human MCF7 cells assessed as upregulation of caspase-9 protein expression at 4 uM after 24 hrs by Western blotting analysis. In kind it is functional, cell-based.
For data set [16], the system named is MCF7. Briefly: Antiangiogenic activity in human MCF7 cells assessed as effect on AKT1 protein expression at 4 uM after 24 hrs by Western blotting analysis. In kind it is functional, cell-based.
In data set [17] the test system is MCF7. Briefly: Antimitotic activity in human MCF7 cells assessed as downregulation of Cdk1 protein expression at 4 uM after 24 hrs by Western blotting analysis. In kind it is functional, cell-based.
The test system of data set [18] is MCF7. Kind of data set: Antiinvasive activity in human MCF7 cells assessed as downregulation of alphaVbeta3 integrin protein expression at 4 uM after 24 hrs by Western blot analysis. In kind it is functional, cell-based.
Another data set concerns MDA-MB-231. Briefly: Cytotoxicity against human MDA-MB-231 cells assessed as cell viability at 0.5 to 32 uM after 24 hrs by MTT assay. Type of data set: functional, cell-based. An outline of the steps:
as §1

Data set [19] relates to MCF7. Briefly: Cell cycle arrest in human MCF7 cells assessed as accumulation at S phase at 4 uM after 24 hrs by propidium iodide staining-based flow cytometric analysis (reference value: 5%). In kind it is functional.
Data set [20] relates to MCF7. Kind of data set: Antiangiogenic activity in human MCF7 cells assessed as downregulation of phosphorylated ERK1/2 protein expression at 4 uM after 24 hrs by Western blotting analysis. Type of data set: functional, cell-based.
Data set [21] relates to MCF7. Briefly: Disruption of mitochondrial membrane potential in human MCF7 cells at 4 uM after 24 hrs by JC-1 dye-based fluorescence assay. Type of data set: functional, cell-based. Summed up:
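MCF-7 cells exposed 24 h at 4 µM, etoposide as reference, then stained with 2.5 µM JC-1 for 20 min at room temperature. Fluorescence imaging: red J-aggregates indicate intact potential, green monomers indicate loss, read as red-to-green shift.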

Take `COc1cc([C@@H]2c3cc4c(cc3[C@@H](NC(=O)CCCCCOc3ccc5nc(C)n(-c6ccc(F)cc6)c(=O)c5c3)[C@H]3COC(=O)[C@H]23)OCO4)cc(OC)c1OC`: the Activity was 45% in the data set on MCF7 [1]; “Non-toxic” in the data set on HUVEC [4]; 14% with MCF7 [9]; 37% in the data set with MCF7 [10]; 4% with MCF7 [19]. For the same compound, the outcome in the data set on MCF7 [2], in the data set with MCF7 [3], with MCF7 [5], in the data set on MCF7 [6], with MCF7 [7] and with MCF7 [11] was Active. Moreover, the outcome in the data set with MCF7 [12], with MCF7 [13], in the data set with MCF7 [14], in the data set with PANC-1, with MCF7 [15] and in the data set on MCF7 [17] was Active. The outcome with MCF7 [18], in the data set on MDA-MB-231, in the data set on MCF7 [20] and in the data set with MCF7 [21] was Active. Besides, the inhibition entry with HUVEC [8] was “Active”. Moreover, the outcome with MCF7 [16] was inactive.
